Measurements: the M2OR odorant receptor database
Where a chain is given by its changes, count along the chain named.

Legend:
Conditions in all cases: stereoisomer not certain
OR7G2 (Homo sapiens) = target: T1, OR7G2 (Homo sapiens) (UniProt Q8NG99)
T1 sequence (whole entry): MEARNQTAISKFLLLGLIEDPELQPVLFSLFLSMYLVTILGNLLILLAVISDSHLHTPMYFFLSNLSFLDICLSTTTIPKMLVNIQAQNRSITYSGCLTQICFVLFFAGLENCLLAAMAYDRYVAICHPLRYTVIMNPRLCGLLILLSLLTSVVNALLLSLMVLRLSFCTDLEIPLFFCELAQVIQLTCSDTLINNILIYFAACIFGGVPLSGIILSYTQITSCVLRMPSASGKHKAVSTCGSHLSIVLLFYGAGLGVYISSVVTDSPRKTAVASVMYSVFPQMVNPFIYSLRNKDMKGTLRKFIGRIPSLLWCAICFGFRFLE
Outline: (§1)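 Each receptor–molecule pair is labelled responsive or non-responsive (inactive) according to whether the original authors judged the measured signal statistically different from baseline. The data were taken from the main text and supplementary material of published papers and checked for typos and inconsistencies. Assay methods differed by source, with transient luciferase assays in mammalian cell lines being common.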

OR7G3 (Homo sapiens) = target: T2, OR7G3 (Homo sapiens) (UniProt Q8NG95)
T2 sequence (whole entry): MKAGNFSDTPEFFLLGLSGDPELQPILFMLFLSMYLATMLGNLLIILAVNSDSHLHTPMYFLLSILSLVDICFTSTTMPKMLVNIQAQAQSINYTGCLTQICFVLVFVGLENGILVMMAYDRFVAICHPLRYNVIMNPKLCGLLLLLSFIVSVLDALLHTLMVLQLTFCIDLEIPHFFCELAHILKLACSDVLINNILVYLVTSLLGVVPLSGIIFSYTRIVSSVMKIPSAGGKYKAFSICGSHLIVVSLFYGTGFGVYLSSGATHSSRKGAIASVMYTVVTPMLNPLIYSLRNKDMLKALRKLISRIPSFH
Outline: as §1

OR8A1 (Homo sapiens) = target: T3, OR8A1 (Homo sapiens) (UniProt Q8NGG7)
T3 sequence (whole entry): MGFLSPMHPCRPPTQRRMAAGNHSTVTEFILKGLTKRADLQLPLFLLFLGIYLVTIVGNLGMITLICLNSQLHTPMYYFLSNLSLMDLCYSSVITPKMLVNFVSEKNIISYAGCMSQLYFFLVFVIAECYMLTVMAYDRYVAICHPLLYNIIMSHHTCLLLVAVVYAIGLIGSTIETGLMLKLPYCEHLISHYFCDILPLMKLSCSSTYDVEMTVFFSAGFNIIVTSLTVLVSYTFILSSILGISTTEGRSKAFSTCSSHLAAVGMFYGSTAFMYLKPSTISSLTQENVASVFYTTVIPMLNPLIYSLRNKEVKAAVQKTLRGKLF
Outline: as §1

OR8B12 (Homo sapiens) = target: T4, OR8B12 (Homo sapiens) (UniProt Q8NGG6)
T4 sequence (whole entry): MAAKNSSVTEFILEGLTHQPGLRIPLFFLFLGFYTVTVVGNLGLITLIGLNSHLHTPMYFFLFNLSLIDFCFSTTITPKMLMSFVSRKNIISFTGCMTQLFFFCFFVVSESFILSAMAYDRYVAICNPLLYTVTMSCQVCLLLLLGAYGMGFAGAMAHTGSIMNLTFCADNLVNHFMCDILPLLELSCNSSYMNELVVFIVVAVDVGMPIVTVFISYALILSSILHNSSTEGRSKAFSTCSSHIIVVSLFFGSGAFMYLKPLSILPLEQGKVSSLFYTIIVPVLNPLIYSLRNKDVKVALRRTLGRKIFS
Outline: as §1

OR8B2 (Homo sapiens) = target: T5, OR8B2 (Homo sapiens) (UniProt Q96RD0)
T5 sequence (whole entry): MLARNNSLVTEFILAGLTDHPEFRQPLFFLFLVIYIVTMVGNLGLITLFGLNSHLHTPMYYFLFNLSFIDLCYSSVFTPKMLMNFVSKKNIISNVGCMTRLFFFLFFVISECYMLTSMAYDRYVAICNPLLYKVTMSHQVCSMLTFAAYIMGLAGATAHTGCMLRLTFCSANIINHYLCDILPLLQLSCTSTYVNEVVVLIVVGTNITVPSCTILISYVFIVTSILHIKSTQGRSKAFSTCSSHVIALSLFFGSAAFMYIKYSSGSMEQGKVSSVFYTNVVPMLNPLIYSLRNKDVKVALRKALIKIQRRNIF
Outline: as §1

OR8B3 (Homo sapiens) = target: T6, OR8B3 (Homo sapiens) (UniProt Q8NGG8)
T6 sequence (whole entry): T5 sequence (whole entry) with R24Q, I34V, T47I, N94Y, R100Q, T205I, T208M
Outline: as §1

OR7G2 = tested on: T7, OR7G2
T7 sequence (whole entry): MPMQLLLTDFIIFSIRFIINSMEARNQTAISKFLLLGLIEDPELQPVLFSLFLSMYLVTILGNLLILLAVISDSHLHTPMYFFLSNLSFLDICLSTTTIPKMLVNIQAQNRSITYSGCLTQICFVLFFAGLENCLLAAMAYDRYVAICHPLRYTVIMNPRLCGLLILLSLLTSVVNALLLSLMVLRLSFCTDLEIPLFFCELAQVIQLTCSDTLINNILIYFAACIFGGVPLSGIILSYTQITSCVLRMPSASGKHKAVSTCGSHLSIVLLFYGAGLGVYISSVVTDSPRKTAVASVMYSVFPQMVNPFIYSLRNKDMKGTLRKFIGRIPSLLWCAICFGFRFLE
Outline: as §1

OR7G3 M29V = tested on: T8, OR7G3 M29V
T8 sequence (whole entry): T2 sequence (whole entry) with M29V
Outline: as §1

OR8B2 L164F = tested on: T9, OR8B2 L164F
T9 sequence (whole entry): T5 sequence (whole entry) with L164F
Outline: as §1

OR8B2 S273F = tested on: T10, OR8B2 S273F
T10 sequence (whole entry): T5 sequence (whole entry) with S273F
Outline: as §1
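Also: active if original authors judged signal statistically different from baseline.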

Compound | odorant receptor agonist call (OR7G2 (Homo sapiens)) | odorant receptor agonist call (OR7G3 (Homo sapiens)) | odorant receptor agonist call (OR8A1 (Homo sapiens)) | odorant receptor agonist call (OR8B12 (Homo sapiens)) | odorant receptor agonist call (OR8B2 (Homo sapiens)) | odorant receptor agonist call (OR8B3 (Homo sapiens)) | odorant receptor agonist call (OR7G2) | odorant receptor agonist call (OR7G3 M29V) | odorant receptor agonist call (OR8B2 L164F) | odorant receptor agonist call (OR8B2 S273F)
CC(=O)c1c(C)c([N+](=O)[O-])c(C(C)(C)C)c([N+](=O)[O-])c1C | inactive | inactive | inactive | inactive | inactive | inactive |  |  |  | 
CC1CCCCCCCCCCCCC(=O)C1 (stereo unspecified) | inactive | inactive | inactive | inactive | inactive | inactive |  |  |  | 
CC1=C(O)C(=O)C(C)O1 (stereo unspecified) |  | inactive | inactive | inactive | inactive | inactive | inactive | inactive | inactive | inactive
CC(CO)CS (stereo unspecified) | inactive | inactive | inactive | inactive | inactive | inactive |  |  |  | 
O=C1CCOc2ccccc21 |  |  |  |  | active |  |  |  |  | 
CCCCCCC=CCCC=O | inactive | inactive | inactive | inactive | inactive | inactive |  | inactive | inactive | inactive
CCCCC(S)C(C)CO (stereo unspecified) | inactive | inactive | inactive | inactive | inactive | inactive |  |  |  | 
CC1=C(O)C(=O)OC1C (stereo unspecified) |  | inactive | inactive | inactive | inactive | inactive | inactive | inactive | inactive | inactive
CCCC(S)CCOC(C)=O (stereo unspecified) |  | inactive | inactive | inactive | inactive | inactive | inactive | inactive | inactive | inactive
CCCCCC(=O)C(C)C(C)=O (stereo unspecified) | inactive | inactive | inactive | inactive | inactive | inactive |  |  |  | 
Cc1cnc(C)c(C)n1 |  | inactive | inactive | inactive | inactive | inactive | inactive | inactive | inactive | inactive
CC1=NC(C)C(C)S1 (stereo unspecified) |  | inactive | inactive | inactive | inactive | inactive | inactive | inactive | inactive | inactive
O=c1ccc2ccccc2o1 |  |  |  |  | inactive |  |  |  |  | 
CCC1OC(C)=C(O)C1=O (stereo unspecified) |  | inactive | inactive | inactive | inactive | inactive | inactive | inactive | inactive | inactive
CCC1OC(=O)C(O)=C1C (stereo unspecified) |  | inactive | inactive | inactive | inactive | inactive | inactive | inactive | inactive | inactive
CCC(S)C(C)CO (stereo unspecified) | inactive | inactive | inactive | inactive | inactive | inactive |  |  |  | 
CCCCCC(S)C(C)CO (stereo unspecified) | inactive | inactive | inactive | inactive | inactive | inactive |  |  |  | 
